Laboratory results published in ChEMBL document CHEMBL3045217, “Factors affecting the synergy of thiabendazole, sodium bicarbonate, and heat to control postharvest green mold of citrus fruit” (J Agric Food Chem, 2008).

Assays:
Penicillium digitatum [1] = test: Fungicidal activity against Penicillium digitatum infected Valenica oranges assessed as fruit weight loss at 200 mg/L treated for 1 min at 50 degC postharvest at 20 hr after fungal conidial inoculation measured after 14 days of storage at 17 degC (water Rvb = 6.18%); format: functional
Penicillium digitatum [2] = test: Fungicidal activity against Penicillium digitatum infected Valenica oranges assessed as fruit weight loss at 400 mg/L treated for 1 min at 40 degC postharvest at 20 hr after fungal conidial inoculation measured after 14 days of storage at 17 degC in presence of 0.5% SBC (water Rvb = 7.90%); format: functional
Penicillium digitatum [3] = test: Fungicidal activity against Penicillium digitatum infected Valenica oranges assessed as fruit weight loss at 600 mg/L treated for 1 min at 20 degC postharvest at 20 hr after fungal conidial inoculation measured after 14 days of storage at 17 degC (water Rvb = 5.62%); format: functional
Penicillium digitatum [4] = test: Fungicidal activity against Penicillium digitatum infected Valenica oranges assessed as fruit weight loss at 400 mg/L treated for 1 min at 40 degC postharvest at 20 hr after fungal conidial inoculation measured after 7 days of storage at 17 degC in presence of 2% SBC (water Rvb = 4.70%); format: functional
Penicillium digitatum [5] = test: Fungicidal activity against Penicillium digitatum infected Valenica oranges assessed as fruit weight loss at 600 mg/L treated for 1 min at 20 degC postharvest at 20 hr after fungal conidial inoculation measured after 7 days of storage at 17 degC in presence of 2% SBC (water Rvb = 3.94%); format: functional
Penicillium digitatum [6] = test: (§1) Fungicidal activity against TBZ-sensitive Penicillium digitatum infected Nova mandarins assessed as postharvest green mold incidence at 400 mg/L treated for 1 min at 40 degC at 20 hr after fungal conidial inoculation measured after 5 days of storage at 20 degC in presence of 1% SBC (water Rvb = 93.3%); format: functional
In short: (§2)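 Fruit were surface-disinfected in 1 g/L hypochlorite for 30 s, rinsed, dried, then wounded twice equatorially (2 mm × 2 mm rod). Inoculation was a 1 min dip in P. digitatum conidia, 1 × 10^5 conidia/mL final. Fruit were held 20 h at 20 °C and 90% RH, dipped 1 min (SBC wt/vol), and air-dried. Storage was 20 °C, 90% RH. Decay incidence (% fruit with lesions) was scored at 5 d for mandarins and 7 d for oranges. Three replicates of 40 fruit were used; arcsin-transformed data were compared by LSD, p ≤ 0.05.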

Fruit [7] = test: Drug residues in Citrus sinensis cvs. Valencia late (Valencia oranges) at 600 mg/L treated for 1 min at 20 degC postharvest measured after 20 days of storage at 17 degC in presence of 2% SBC by GC analysis; format: ADME
In short: (§3)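 'Valencia' oranges were dipped 1 min in TBZ at 600 mg/L (20 °C, ±0.5, 1 or 2% wt/vol SBC), 400 mg/L (40 °C, ±SBC) or 200 mg/L (50 °C, alone), then air-dried. They were sampled at 0, 10 and 20 days at 17 °C. Peel of five fruit was frozen, and 5 g of homogenate was extracted with ethyl acetate/hexane (1/1) plus NaCl. The extract was dried under N2, taken up in acetone and analysed by GC. Results are mg/kg on a whole-fruit basis.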

Penicillium digitatum [8] = test: Fungicidal activity against TBZ-resistant Penicillium digitatum infected Valencia oranges assessed as postharvest green mold incidence at 600 mg/L treated for 1 min at 20 degC at 20 hr after fungal conidial inoculation measured after 7 days of storage at 20 degC (water Rvb = 96.7%); format: functional
Penicillium digitatum [9] = test: as §1, with “Valencia oranges” for “Nova mandarins”, “7” for “5”, “0.5%” for “1%”, “42.5%)” for “93.3%)”; format: functional; in short: as §2
Fruit [10] = test: Total drug residues in Citrus sinensis cvs. Salustiana (Salustiana oranges) fruit at 600 mg/L treated for 1 min at 20 degC postharvest measured after overnight incubation at 17 degC in presence of 2% SBC by GC analysis; format: ADME
In short: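 'Salustiana' oranges were water-washed, dried, dipped, then dried overnight at 17 °C in the dark. Unextracted fruit were used for total residues. Peel from five oranges was frozen at -18 °C. 5 g homogenized peel was extracted with 10 mL ethyl acetate/hexane (1/1) plus 2 g NaCl, shaken 30 min, then 1 mL of organic layer was dried under N2, redissolved in acetone, and run by GC without cleanup. Results are on a whole-fruit basis.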

Inner fruit [11] = test: Drug residues in Citrus sinensis cvs. Salustiana (Salustiana oranges) inner fruit at 600 mg/L treated for 1 min at 20 degC postharvest measured after overnight incubation at 17 degC in presence of 2% SBC by GC analysis; format: ADME
In short: (§4)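 'Salustiana' oranges were washed with water and air-dried. They were dipped 1 or 3 min in TBZ 600 mg/L at 20 or 50 °C, or 1 min in TBZ 600 mg/L plus 2% SBC at 20 °C, then dried overnight at 17 °C in the dark. Surface residue was taken by water extraction and wax residue by chloroform extraction. Inner residue was measured in fruit after both extractions. Extracts were dried under N2, taken up in acetone and analysed by GC. Values are mg/kg on a whole-fruit basis.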

Fruit [12] = test: Drug residues in Citrus sinensis cvs. Valencia late (Valencia oranges) at 400 mg/L treated for 1 min at 40 degC postharvest measured immediately post-drug treatment in presence of 2% SBC by GC analysis; format: ADME; in short: as §3
Fruit [13] = test: Drug residues in Citrus sinensis cvs. Valencia late (Valencia oranges) at 600 mg/L treated for 1 min at 20 degC postharvest measured immediately post-drug treatment in presence of 1% SBC by GC analysis; format: ADME; in short: as §3
Fruit [14] = test: Drug residues in Citrus sinensis cvs. Valencia late (Valencia oranges) at 600 mg/L treated for 1 min at 20 degC postharvest measured immediately post-drug treatment by GC analysis; format: ADME; in short: as §3
Penicillium digitatum [15] = test: Fungicidal activity against TBZ-sensitive Penicillium digitatum infected Valencia oranges assessed as postharvest green mold incidence at 600 mg/L treated for 1 min at 20 degC at 20 hr after fungal conidial inoculation measured after 7 days of storage at 20 degC in presence of 1% SBC (water Rvb = 30.8%); format: functional; in short: as §2
Penicillium digitatum [16] = test: Fungicidal activity against TBZ-sensitive Penicillium digitatum infected Valencia oranges assessed as postharvest green mold incidence at 600 mg/L treated for 1 min at 20 degC at 20 hr after fungal conidial inoculation measured after 7 days of storage at 20 degC (water Rvb = 92.5%); format: functional
Penicillium digitatum [17] = test: as §1, with “TBZ-resistant” for “TBZ-sensitive”, “600” for “400”, “20” for “40”, “2%” for “1%”, “61.7%)” for “93.3%)”; format: functional
Inner fruit [18] = test: Drug residues in Citrus sinensis cvs. Salustiana (Salustiana oranges) inner fruit at 600 mg/L treated for 1 min at 50 degC postharvest measured after overnight incubation at 17 degC by GC analysis; format: ADME; in short: as §4
Cuticular wax = test: Drug residues in Citrus sinensis cvs. Salustiana (Salustiana oranges) cuticular wax at 600 mg/L treated for 1 min at 20 degC postharvest measured after overnight incubation at 17 degC in presence of 2% SBC by GC analysis; format: ADME; in short: as §4
Fruit [19] = test: Drug residues in Citrus sinensis cvs. Valencia late (Valencia oranges) at 200 mg/L treated for 1 min at 50 degC postharvest measured after 20 days of storage at 17 degC by GC analysis; format: ADME; in short: as §3

Molecule `c1ccc2[nH]c(-c3cscn3)nc2c1` [THIABENDAZOLE] has an Activity (Penicillium digitatum [1]) of 5.8%, an Activity (Penicillium digitatum [2]) of 8.39% and an Activity (Penicillium digitatum [3]) of 6.33%. The Activity (Penicillium digitatum [4]) was 4.55%, the Activity (Penicillium digitatum [5]) was 4.81% and the Activity (Penicillium digitatum [6]) was 5%. The Drug uptake (Fruit [7]) was 1.38 mg/kg, the Activity (Penicillium digitatum [8]) was 78.3% and the Activity (Penicillium digitatum [9]) was 16.7%. It also gave a Drug uptake (Fruit [10]) of 0.91 mg/kg, a Drug uptake (Inner fruit [11]) of 0.01 mg/kg and a Drug uptake (Fruit [12]) of 0.74 mg/kg. The Drug uptake (Fruit [13]) was 1.31 mg/kg, the Drug uptake (Fruit [14]) was 1.59 mg/kg and the Activity (Penicillium digitatum [15]) was 9.2%. It also gave an Activity (Penicillium digitatum [16]) of 31.7%, an Activity (Penicillium digitatum [17]) of 40% and a Drug uptake (Inner fruit [18]) of 0.17 mg/kg. It also gave a Drug uptake (Cuticular wax) of 0.46 mg/kg and a Drug uptake (Fruit [19]) of 0.38 mg/kg.
